Reference: ChEMBL document CHEMBL2331542, “Synthesis and in vitro antibacterial activity of quinolone/naphthyridone derivatives containing 3-alkoxyimino-4-(methyl)aminopiperidine scaffolds” (2013)
≈ marks a conversion by molar mass, not a printed value.

How the values were obtained:
Type in all cases: functional
Escherichia coli [1] = test: Antibacterial activity against extended-spectrum beta-lactamase-producing Escherichia coli isolate 12-4
Outline: (§1)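 MIC determined in vitro by a standard technique and defined as the lowest compound concentration giving complete inhibition of bacterial growth. The Gram-positive and Gram-negative panels were tested alongside gemifloxacin, levofloxacin and ciprofloxacin reference drugs.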

Escherichia coli [2] = test: Antibacterial activity against extended-spectrum beta-lactamase-producing Escherichia coli isolate 12-2; outline: as §1
Escherichia coli [3] = test: Antibacterial activity against extended-spectrum beta-lactamase-producing Escherichia coli isolate 12-1; outline: as §1
Escherichia coli [4] = test: Antibacterial activity against Escherichia coli isolate 12-5; outline: as §1
Escherichia coli [5] = test: Antibacterial activity against Escherichia coli isolate 12-4; outline: as §1
Escherichia coli [6] = test: Antibacterial activity against Escherichia coli isolate 12-1; outline: as §1
Escherichia coli [7] = test: Antibacterial activity against Escherichia coli ATCC 25922; outline: as §1
Streptococcus pneumoniae [8] = test: Antibacterial activity against Streptococcus pneumoniae isolate 12-5; outline: as §1
Streptococcus pneumoniae [9] = test: Antibacterial activity against Streptococcus pneumoniae isolate 12-2; outline: as §1
[10] = tested on: Staphylococcus epidermidis; test: Antibacterial activity against methicillin-resistant Staphylococcus epidermidis isolate 12-35
Outline: (§2)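 MIC determined in vitro by standard techniques, defined as the lowest compound concentration giving complete inhibition of bacterial growth. Gemifloxacin, levofloxacin and ciprofloxacin were tested alongside as reference drugs.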

[11] = tested on: Staphylococcus epidermidis; test: Antibacterial activity against methicillin-resistant Staphylococcus epidermidis isolate 12-33; outline: as §2
[12] = tested on: Staphylococcus epidermidis; test: Antibacterial activity against methicillin-resistant Staphylococcus epidermidis isolate 12-5; outline: as §2
[13] = tested on: Staphylococcus epidermidis; test: Antibacterial activity against methicillin-sensitive Staphylococcus epidermidis isolate 12-3; outline: as §1
[14] = tested on: Staphylococcus epidermidis; test: Antibacterial activity against methicillin-sensitive Staphylococcus epidermidis isolate 12-2; outline: as §1
[15] = tested on: Staphylococcus epidermidis; test: Antibacterial activity against methicillin-sensitive Staphylococcus epidermidis isolate 12-1; outline: as §1
Staphylococcus aureus [16] = test: Antibacterial activity against methicillin-resistant Staphylococcus aureus isolate 12-15; outline: as §2
Staphylococcus aureus [17] = test: Antibacterial activity against methicillin-resistant Staphylococcus aureus isolate 12-13; outline: as §2
Staphylococcus aureus [18] = test: Antibacterial activity against methicillin-resistant Staphylococcus aureus isolate 12-3; outline: as §2
Staphylococcus aureus [19] = test: Antibacterial activity against methicillin-sensitive Staphylococcus aureus isolate 12-10; outline: as §1
Staphylococcus aureus [20] = test: Antibacterial activity against methicillin-sensitive Staphylococcus aureus isolate 12-7; outline: as §1
Staphylococcus aureus [21] = test: Antibacterial activity against methicillin-sensitive Staphylococcus aureus isolate 12-6; outline: as §1
Staphylococcus aureus [22] = test: Antibacterial activity against Staphylococcus aureus […]; outline: as §1
Pseudomonas aeruginosa [23] = test: Antibacterial activity against Pseudomonas aeruginosa isolate 12-2; outline: as §1
Pseudomonas aeruginosa [24] = test: Antibacterial activity against Pseudomonas aeruginosa isolate 12-1; outline: as §1
Pseudomonas aeruginosa [25] = test: Antibacterial activity against Pseudomonas aeruginosa ATCC 27853; outline: as §1
Klebsiella pneumoniae [26] = test: Antibacterial activity against extended-spectrum beta-lactamase-producing Klebsiella pneumoniae isolate 12-4; outline: as §1
Klebsiella pneumoniae [27] = test: Antibacterial activity against extended-spectrum beta-lactamase-producing Klebsiella pneumoniae isolate 12-2; outline: as §1
Klebsiella pneumoniae [28] = test: Antibacterial activity against extended-spectrum beta-lactamase-producing Klebsiella pneumoniae isolate 12-1; outline: as §1
Klebsiella pneumoniae [29] = test: Antibacterial activity against Klebsiella pneumoniae isolate 12-4; outline: as §1
Klebsiella pneumoniae [30] = test: Antibacterial activity against Klebsiella pneumoniae isolate 12-2; outline: as §1
Klebsiella pneumoniae [31] = test: Antibacterial activity against Klebsiella pneumoniae isolate 12-1; outline: as §1

SMILES	MIC (Escherichia coli [2]) [mg/L]	MIC (Escherichia coli [3]) [mg/L]	MIC (Escherichia coli [4]) [mg/L]	MIC (Escherichia coli [5]) [mg/L]	MIC (Streptococcus pneumoniae [8]) [mg/L]	MIC [10] [mg/L]	MIC [11] [mg/L]	MIC [12] [mg/L]	MIC [13] [mg/L]	MIC [14] [mg/L]	MIC [15] [mg/L]	MIC (Staphylococcus aureus [19]) [mg/L]	MIC (Staphylococcus aureus [20]) [mg/L]	MIC (Staphylococcus aureus [22]) [mg/L]	MIC (Pseudomonas aeruginosa [23]) [mg/L]	MIC (Klebsiella pneumoniae [26]) [mg/L]	MIC (Klebsiella pneumoniae [27]) [mg/L]	MIC (Klebsiella pneumoniae [29]) [mg/L]	MIC (Klebsiella pneumoniae [30]) [mg/L]	MIC (Klebsiella pneumoniae [31]) [mg/L]	further results
CCO/N=C1\CN(c2c(F)cc3c(=O)c(C(=O)O)cn4c3c2OC[C@@H]4C)CCC1NC (stereo not given in full)	> 128	> 128	> 128	> 128	8 (≈ 18.5 µM)	0.5 (≈ 1.16 µM)	8 (≈ 18.5 µM)	0.5 (≈ 1.16 µM)	0.5 (≈ 1.16 µM)	2 (≈ 4.62 µM)	0.5 (≈ 1.16 µM)	> 128	128 (≈ 296 µM)	0.5 (≈ 1.16 µM)	8 (≈ 18.5 µM)	> 128	32 (≈ 74 µM)	1 (≈ 2.31 µM)	1 (≈ 2.31 µM)	2 (≈ 4.62 µM)	MIC (Escherichia coli [1]): 64 mg/L (≈ 148 µM); MIC (Escherichia coli [6]): 4 mg/L (≈ 9.25 µM); MIC (Escherichia coli [7]): 16 mg/L (≈ 37 µM); MIC (Streptococcus pneumoniae [9]): 1 mg/L (≈ 2.31 µM); MIC (Staphylococcus aureus [16]): 1 mg/L (≈ 2.31 µM); MIC (Staphylococcus aureus [17]): 1 mg/L (≈ 2.31 µM); MIC (Staphylococcus aureus [18]): 1 mg/L (≈ 2.31 µM); MIC (Staphylococcus aureus [21]): 1 mg/L (≈ 2.31 µM); MIC (Pseudomonas aeruginosa [24]): 16 mg/L (≈ 37 µM); MIC (Pseudomonas aeruginosa [25]): 32 mg/L (≈ 74 µM); MIC (Klebsiella pneumoniae [28]): 8 mg/L (≈ 18.5 µM)
O=C1NC2CCN(c3nc4c(cc3F)c(=O)c(C(=O)O)cn4C3CC3)CC2O1 (stereo not given)	> 128	> 128	> 128	> 128	0.5 (≈ 1.29 µM)	0.5 (≈ 1.29 µM)	1 (≈ 2.57 µM)	0.5 (≈ 1.29 µM)	1 (≈ 2.57 µM)	2 (≈ 5.15 µM)	1 (≈ 2.57 µM)	0.5 (≈ 1.29 µM)	128 (≈ 330 µM)	1 (≈ 2.57 µM)	16 (≈ 41.2 µM)	128 (≈ 330 µM)	> 128	32 (≈ 82.4 µM)	2 (≈ 5.15 µM)	2 (≈ 5.15 µM)	MIC (Escherichia coli [1]): 64 mg/L (≈ 165 µM); MIC (Escherichia coli [6]): 16 mg/L (≈ 41.2 µM); MIC (Escherichia coli [7]): 1 mg/L (≈ 2.57 µM); MIC (Streptococcus pneumoniae [9]): 2 mg/L (≈ 5.15 µM); MIC (Staphylococcus aureus [16]): 2 mg/L (≈ 5.15 µM); MIC (Staphylococcus aureus [17]): 2 mg/L (≈ 5.15 µM); MIC (Staphylococcus aureus [18]): 2 mg/L (≈ 5.15 µM); MIC (Staphylococcus aureus [21]): 1 mg/L (≈ 2.57 µM); MIC (Pseudomonas aeruginosa [24]): 16 mg/L (≈ 41.2 µM); MIC (Pseudomonas aeruginosa [25]): 8 mg/L (≈ 20.6 µM); MIC (Klebsiella pneumoniae [28]): 128 mg/L (≈ 330 µM)
CO/N=C1\CN(c2nc3c(cc2F)c(=O)c(C(=O)O)cn3C2CC2)CCC1N (stereo not given)	64 (≈ 164 µM)	> 128	> 128	> 128	4 (≈ 10.3 µM)	2 (≈ 5.14 µM)	4 (≈ 10.3 µM)	2 (≈ 5.14 µM)	0.5 (≈ 1.28 µM)	2 (≈ 5.14 µM)	0.5 (≈ 1.28 µM)	2 (≈ 5.14 µM)	32 (≈ 82.2 µM)	0.25 (≈ 0.642 µM)	8 (≈ 20.5 µM)	> 128	8 (≈ 20.5 µM)	0.125 (≈ 0.321 µM)	0.25 (≈ 0.642 µM)	0.25 (≈ 0.642 µM)	MIC (Escherichia coli [1]): 32 mg/L (≈ 82.2 µM); MIC (Escherichia coli [6]): 2 mg/L (≈ 5.14 µM); MIC (Escherichia coli [7]): 32 mg/L (≈ 82.2 µM); MIC (Streptococcus pneumoniae [9]): 0.25 mg/L (≈ 0.642 µM); MIC (Staphylococcus aureus [16]): 0.25 mg/L (≈ 0.642 µM); MIC (Staphylococcus aureus [17]): 0.25 mg/L (≈ 0.642 µM); MIC (Staphylococcus aureus [18]): 0.25 mg/L (≈ 0.642 µM); MIC (Staphylococcus aureus [21]): 0.25 mg/L (≈ 0.642 µM); MIC (Pseudomonas aeruginosa [24]): 8 mg/L (≈ 20.5 µM); MIC (Pseudomonas aeruginosa [25]): 32 mg/L (≈ 82.2 µM); MIC (Klebsiella pneumoniae [28]): 8 mg/L (≈ 20.5 µM)
CCO/N=C1\CN(c2nc3c(cc2F)c(=O)c(C(=O)O)cn3C2CC2)CCC1NC (stereo not given)	> 128	> 128	> 128	> 128	0.25 (≈ 0.599 µM)	1 (≈ 2.4 µM)	0.25 (≈ 0.599 µM)	1 (≈ 2.4 µM)	1 (≈ 2.4 µM)	4 (≈ 9.58 µM)	1 (≈ 2.4 µM)	0.5 (≈ 1.2 µM)	32 (≈ 76.7 µM)	0.5 (≈ 1.2 µM)	128 (≈ 307 µM)	> 128	> 128	2 (≈ 4.79 µM)	4 (≈ 9.58 µM)	4 (≈ 9.58 µM)	MIC (Escherichia coli [1]): 32 mg/L (≈ 76.7 µM); MIC (Escherichia coli [6]): 32 mg/L (≈ 76.7 µM); MIC (Escherichia coli [7]): 4 mg/L (≈ 9.58 µM); MIC (Streptococcus pneumoniae [9]): 0.25 mg/L (≈ 0.599 µM); MIC (Staphylococcus aureus [16]): 4 mg/L (≈ 9.58 µM); MIC (Staphylococcus aureus [17]): 4 mg/L (≈ 9.58 µM); MIC (Staphylococcus aureus [18]): 4 mg/L (≈ 9.58 µM); MIC (Staphylococcus aureus [21]): 0.25 mg/L (≈ 0.599 µM); MIC (Pseudomonas aeruginosa [24]): 128 mg/L (≈ 307 µM); MIC (Pseudomonas aeruginosa [25]): 4 mg/L (≈ 9.58 µM); MIC (Klebsiella pneumoniae [28]): 64 mg/L (≈ 153 µM)
O=C(O)c1cn(C2CC2)c2cc(N3CCNCC3)c(F)cc2c1=O [CIPROFLOXACIN]	–	–	–	–	–	0.015 (≈ 0.0453 µM)	0.015 (≈ 0.0453 µM)	0.015 (≈ 0.0453 µM)	0.06 (≈ 0.181 µM)	0.5 (≈ 1.51 µM)	0.06 (≈ 0.181 µM)	0.25 (≈ 0.754 µM)	64 (≈ 193 µM)	0.25 (≈ 0.754 µM)	16 (≈ 48.3 µM)	4 (≈ 12.1 µM)	4 (≈ 12.1 µM)	0.125 (≈ 0.377 µM)	0.125 (≈ 0.377 µM)	0.03 (≈ 0.0905 µM)	MIC (Klebsiella pneumoniae [28]): 2 mg/L (≈ 6.04 µM)
C[C@H]1COc2c(N3CCN(C)CC3)c(F)cc3c(=O)c(C(=O)O)cn1c23.C[C@H]1COc2c(N3CCN(C)CC3)c(F)cc3c(=O)c(C(=O)O)cn1c23.O [LEVOFLOXACIN]	16	16	8	8	0.125	0.125	8	0.125	0.25	0.25	0.25	0.06	32	0.125	16	4	8	0.25	0.06	0.06	MIC (Streptococcus pneumoniae [9]): 0.125 mg/L; MIC (Staphylococcus aureus [16]): 0.125 mg/L; MIC (Staphylococcus aureus [17]): 0.125 mg/L; MIC (Staphylococcus aureus [18]): 0.125 mg/L; MIC (Staphylococcus aureus [21]): 0.125 mg/L
